ChEMBL document CHEMBL3352570, “ST7612AA1, a thioacetate-ω(γ-lactam carboxamide) derivative selected from a novel generation of oral HDAC inhibitors” (J Med Chem, 2014)
One block for each compound: values may come before it. Activity calls are given as the source filed them. The calls are words filed in the database; no cut-off is given here.

Experiments:
[1] = Solubility of the compound in water; assay type: physicochemical
NCI-H460 = assay: Cytotoxicity against human NCI-H460 cells after 24 hrs by SRB assay; assay type: functional, cell-based; conditions: NCI-H460, 24 h
Summary of the method: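 NCI-H460 cells were grown in RPMI-1640 with L-glutamine, 10% heat-inactivated FCS and 50 μg/mL gentamicin. Cells were seeded at about 10% confluence and allowed to recover for 24 h. They were exposed to varying concentrations for 24 h, washed, then cultured a further 48 h. Surviving cells were measured by SRB. IC50 is the 50% reduction in cell number versus vehicle, from dose–response curve fitting; means of at least three experiments.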

[2] = biological target: T1, Protein deacetylase HDAC6 (Homo sapiens, UniProt Q9UBN7); assay: Inhibition of HDAC6 (unknown origin) using fluorogenic tetrapeptide RHKK(Ac) substrate by fluorescence assay
T1 sequence (Q9UBN7 whole entry): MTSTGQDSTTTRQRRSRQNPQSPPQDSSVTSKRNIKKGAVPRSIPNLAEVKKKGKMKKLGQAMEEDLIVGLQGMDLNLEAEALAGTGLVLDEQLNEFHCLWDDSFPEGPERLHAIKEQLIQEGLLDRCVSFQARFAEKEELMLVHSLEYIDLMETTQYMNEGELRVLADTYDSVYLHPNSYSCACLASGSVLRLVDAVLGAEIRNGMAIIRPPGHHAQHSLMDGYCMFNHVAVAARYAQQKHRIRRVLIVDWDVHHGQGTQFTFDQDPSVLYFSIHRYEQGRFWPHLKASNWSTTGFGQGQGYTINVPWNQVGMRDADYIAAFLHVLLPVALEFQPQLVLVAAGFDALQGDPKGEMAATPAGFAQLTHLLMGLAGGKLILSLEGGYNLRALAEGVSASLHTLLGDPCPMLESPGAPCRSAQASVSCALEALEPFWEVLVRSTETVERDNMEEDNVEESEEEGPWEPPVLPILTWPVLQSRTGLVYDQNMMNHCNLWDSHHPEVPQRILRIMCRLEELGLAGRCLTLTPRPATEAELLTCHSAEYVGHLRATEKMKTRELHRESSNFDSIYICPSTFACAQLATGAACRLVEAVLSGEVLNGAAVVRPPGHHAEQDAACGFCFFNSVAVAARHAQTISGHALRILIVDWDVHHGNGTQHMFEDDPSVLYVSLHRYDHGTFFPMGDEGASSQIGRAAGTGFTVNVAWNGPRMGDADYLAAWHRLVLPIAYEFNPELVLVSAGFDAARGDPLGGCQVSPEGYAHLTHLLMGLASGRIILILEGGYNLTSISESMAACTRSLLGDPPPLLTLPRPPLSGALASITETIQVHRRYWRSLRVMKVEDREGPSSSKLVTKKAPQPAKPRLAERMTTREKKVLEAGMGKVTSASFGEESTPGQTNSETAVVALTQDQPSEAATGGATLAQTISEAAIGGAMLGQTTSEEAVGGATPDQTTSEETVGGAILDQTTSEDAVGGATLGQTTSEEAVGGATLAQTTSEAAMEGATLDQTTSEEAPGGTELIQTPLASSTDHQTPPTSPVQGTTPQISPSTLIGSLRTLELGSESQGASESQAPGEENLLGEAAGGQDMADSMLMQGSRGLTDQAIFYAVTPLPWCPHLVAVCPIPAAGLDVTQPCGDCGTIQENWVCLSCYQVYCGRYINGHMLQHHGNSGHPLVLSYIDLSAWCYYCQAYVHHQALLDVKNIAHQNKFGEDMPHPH

Histone deacetylase 8 = biological target: T2, Histone deacetylase 8 (Homo sapiens, UniProt Q9BY41); assay: Inhibition of HDAC8 (unknown origin) using fluorogenic tetrapeptide RHK(Ac)K(Ac) substrate by fluorescence assay
T2 sequence (Q9BY41 whole entry): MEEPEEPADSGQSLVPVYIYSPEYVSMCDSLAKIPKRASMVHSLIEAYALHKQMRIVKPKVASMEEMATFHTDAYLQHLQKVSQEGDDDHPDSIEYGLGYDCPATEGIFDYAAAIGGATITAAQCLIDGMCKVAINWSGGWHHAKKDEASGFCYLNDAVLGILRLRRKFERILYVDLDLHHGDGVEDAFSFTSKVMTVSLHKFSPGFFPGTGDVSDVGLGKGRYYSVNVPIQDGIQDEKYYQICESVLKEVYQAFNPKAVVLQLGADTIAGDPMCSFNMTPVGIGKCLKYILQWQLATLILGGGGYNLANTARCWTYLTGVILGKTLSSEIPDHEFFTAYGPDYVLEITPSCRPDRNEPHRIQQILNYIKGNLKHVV

[3] = biological target: T3, Polyamine deacetylase HDAC10 (Homo sapiens, UniProt Q969S8); assay: Inhibition of HDAC10 (unknown origin) using fluorogenic tetrapeptide RHKK(Ac) substrate by fluorescence assay
T3 sequence (Q969S8 whole entry): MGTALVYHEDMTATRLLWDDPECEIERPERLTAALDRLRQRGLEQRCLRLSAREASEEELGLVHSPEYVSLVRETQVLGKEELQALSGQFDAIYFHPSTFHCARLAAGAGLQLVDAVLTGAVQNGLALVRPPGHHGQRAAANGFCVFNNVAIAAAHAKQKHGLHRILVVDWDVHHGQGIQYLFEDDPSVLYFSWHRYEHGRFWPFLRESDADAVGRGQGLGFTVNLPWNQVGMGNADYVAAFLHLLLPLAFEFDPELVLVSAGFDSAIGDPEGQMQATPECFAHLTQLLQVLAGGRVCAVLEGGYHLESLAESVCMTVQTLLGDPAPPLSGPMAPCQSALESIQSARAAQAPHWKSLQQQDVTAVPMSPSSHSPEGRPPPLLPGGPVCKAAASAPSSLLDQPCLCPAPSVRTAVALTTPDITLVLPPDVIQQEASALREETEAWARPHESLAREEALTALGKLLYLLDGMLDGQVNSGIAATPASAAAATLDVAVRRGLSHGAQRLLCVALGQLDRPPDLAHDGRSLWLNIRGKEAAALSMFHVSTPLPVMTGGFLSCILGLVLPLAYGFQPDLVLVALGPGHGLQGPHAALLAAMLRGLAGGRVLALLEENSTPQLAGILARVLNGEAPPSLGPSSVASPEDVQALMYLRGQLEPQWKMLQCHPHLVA

Histone deacetylase 11 = biological target: T4, Histone deacetylase 11 (Homo sapiens, UniProt Q96DB2); assay: Inhibition of HDAC11 (unknown origin) using fluorogenic tetrapeptide RHKK(Ac) substrate by fluorescence assay
T4 sequence (Q96DB2 whole entry): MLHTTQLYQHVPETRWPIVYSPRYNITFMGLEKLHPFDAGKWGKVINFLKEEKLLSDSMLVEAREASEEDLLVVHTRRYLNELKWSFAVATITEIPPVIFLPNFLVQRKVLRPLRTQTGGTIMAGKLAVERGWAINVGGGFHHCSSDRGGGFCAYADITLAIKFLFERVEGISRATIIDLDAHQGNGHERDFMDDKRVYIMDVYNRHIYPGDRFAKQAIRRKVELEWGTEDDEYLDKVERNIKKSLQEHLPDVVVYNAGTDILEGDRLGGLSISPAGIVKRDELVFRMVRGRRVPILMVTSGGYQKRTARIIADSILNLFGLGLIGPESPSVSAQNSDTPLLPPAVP

Histone deacetylase 1 [4] = biological target: T5, Histone deacetylase 1 (Homo sapiens, UniProt Q13547); assay: Inhibition of HDAC1 (unknown origin) using fluorogenic tetrapeptide RHKK(Ac) substrate at <50 uM by fluorescence assay
T5 sequence (Q13547 whole entry, the tested form may be a part): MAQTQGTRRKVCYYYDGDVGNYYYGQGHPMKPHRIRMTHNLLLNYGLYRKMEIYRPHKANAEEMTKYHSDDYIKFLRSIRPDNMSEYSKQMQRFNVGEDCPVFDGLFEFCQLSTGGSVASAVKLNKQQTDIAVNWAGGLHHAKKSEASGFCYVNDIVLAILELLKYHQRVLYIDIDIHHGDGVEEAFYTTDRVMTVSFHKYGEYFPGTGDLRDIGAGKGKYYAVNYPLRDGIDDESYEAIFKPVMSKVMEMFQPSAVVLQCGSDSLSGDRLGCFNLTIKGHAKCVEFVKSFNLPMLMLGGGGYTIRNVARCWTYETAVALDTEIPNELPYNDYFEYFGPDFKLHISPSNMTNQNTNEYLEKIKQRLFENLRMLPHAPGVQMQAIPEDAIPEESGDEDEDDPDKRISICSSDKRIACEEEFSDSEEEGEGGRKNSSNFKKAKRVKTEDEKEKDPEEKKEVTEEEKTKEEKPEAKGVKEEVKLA
Summary of the method: (§1)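 Fluorogenic assay with the tetrapeptide RHKK(Ac) substrate (p53 residues 379–382) at 50 μM.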

Histone deacetylase 2 = Histone deacetylase 2 (Homo sapiens, UniProt Q92769); assay: Inhibition of HDAC2 (unknown origin) using fluorogenic tetrapeptide RHKK(Ac) substrate at <50 uM by fluorescence assay; summary of the method: as §1
Chain of Histone deacetylase 2 (Q92769 whole entry): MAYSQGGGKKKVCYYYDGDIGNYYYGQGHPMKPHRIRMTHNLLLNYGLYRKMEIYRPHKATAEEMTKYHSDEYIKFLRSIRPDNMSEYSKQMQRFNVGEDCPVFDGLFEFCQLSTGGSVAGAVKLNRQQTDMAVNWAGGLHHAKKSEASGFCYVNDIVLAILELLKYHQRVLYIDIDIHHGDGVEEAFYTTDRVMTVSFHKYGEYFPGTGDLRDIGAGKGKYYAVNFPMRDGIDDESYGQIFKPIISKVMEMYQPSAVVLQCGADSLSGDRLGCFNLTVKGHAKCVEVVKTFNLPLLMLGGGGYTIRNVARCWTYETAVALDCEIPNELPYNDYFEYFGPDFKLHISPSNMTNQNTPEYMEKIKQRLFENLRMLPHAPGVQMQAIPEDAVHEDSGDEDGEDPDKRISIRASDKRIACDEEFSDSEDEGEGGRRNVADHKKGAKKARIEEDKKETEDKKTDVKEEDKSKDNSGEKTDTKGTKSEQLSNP

Histone deacetylase 3 [5] = biological target: T6, Histone deacetylase 3 (Homo sapiens, UniProt O15379); assay: Inhibition of HDAC3 (unknown origin) using fluorogenic tetrapeptide RHKK(Ac) substrate at <50 uM by fluorescence assay; summary of the method: as §1
T6 sequence (O15379 whole entry): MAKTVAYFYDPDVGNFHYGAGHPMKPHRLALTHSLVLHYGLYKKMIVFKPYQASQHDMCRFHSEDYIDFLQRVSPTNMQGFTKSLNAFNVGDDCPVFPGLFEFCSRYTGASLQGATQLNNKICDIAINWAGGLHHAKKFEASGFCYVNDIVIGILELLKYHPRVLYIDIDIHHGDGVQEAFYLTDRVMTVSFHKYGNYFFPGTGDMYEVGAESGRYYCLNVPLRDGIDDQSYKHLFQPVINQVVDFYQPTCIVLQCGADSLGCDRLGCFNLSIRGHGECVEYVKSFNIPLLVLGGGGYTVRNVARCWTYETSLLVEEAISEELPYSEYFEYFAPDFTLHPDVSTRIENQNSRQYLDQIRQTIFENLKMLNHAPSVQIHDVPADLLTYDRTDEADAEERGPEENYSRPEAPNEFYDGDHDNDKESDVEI

Histone deacetylase 1 [6] = biological target: T5, Histone deacetylase 1; assay: Inhibition of HDAC1 (unknown origin) using fluorogenic tetrapeptide RHKK(Ac) substrate by fluorescence assay
Histone deacetylase 3 [7] = biological target: T6, Histone deacetylase 3; assay: Inhibition of HDAC3 (unknown origin) using fluorogenic tetrapeptide RHKK(Ac) substrate by fluorescence assay
[8] = Cytotoxicity against human HCT116 cells after 24 hrs by SRB assay; assay type: functional, cell-based; conditions: HCT-116, 24 h
Summary of the method: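 HCT116 cells were cultured in McCoy's 5A with L-glutamine, 10% heat-inactivated FCS and 50 μg/mL gentamicin. After seeding at about 10% confluence and a 24 h recovery, they received drug for 24 h. Drug was washed out and cells were incubated 48 h more before SRB staining. IC50 is the 50% cell-number reduction versus vehicle, from fitted dose–response curves; means of at least two experiments.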

Histone deacetylase [9] = assay: Inhibition of HDAC-mediated tubulin deacetylation in human NCI-H460 cells after 3 hrs by Western blot analysis; assay type: cell-based
Summary of the method: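 Cells (NCI-H460) were treated for 3 h with graded concentrations. The cytoplasmic fraction was collected after HNB/1% NP-40 lysis and centrifugation of nuclei at 2000g. This fraction was resolved by SDS-PAGE and probed for acetylated α-tubulin against α-tubulin and β-actin. Bands were detected by ECL and quantified by densitometry after normalization; IC50 fitted; means of at least two experiments.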

Histone deacetylase [10] = assay: Inhibition of HDAC-mediated histone H4 deacetylation in human NCI-H460 cells after 3 hrs by Western blot analysis; assay type: cell-based
Summary of the method: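 NCI-H460 cells were plated the day before and treated 3 h across a dose range. Cells were washed with DPBS containing 5 mM NaB and lysed in HNB buffer with 1% NP-40. Histones were acid-extracted from nuclei with 0.4 equiv/L H2SO4 and precipitated with acetone. Blots were probed for acetyl-H4 against total H4. Read-out was ECL and densitometry after normalization; IC50 fitted; means of at least two experiments.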

[11] = biological target: T7, Histone deacetylase 8 (Homo sapiens) (UniProt Q9BY41); assay: Inhibition of HDAC8 (unknown origin) using fluorogenic tetrapeptide RHK(Ac)K(Ac) substrate at <50 uM by fluorescence assay
T7 sequence (whole entry): T2 sequence (Q9BY41 whole entry)
Summary of the method: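 The HDAC8 assay used the diacetylated fluorogenic substrate RHK(Ac)K(Ac) at 50 μM.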

[12] = biological target: T8, Polyamine deacetylase HDAC10 (Homo sapiens) (UniProt Q969S8); assay: Inhibition of HDAC10 (unknown origin) using fluorogenic tetrapeptide RHKK(Ac) substrate at <50 uM by fluorescence assay; summary of the method: as §1
T8 sequence (whole entry): T3 sequence (Q969S8 whole entry)

Structure (SMILES): CC(=O)SCCCCCCC(=O)Nc1ccccc1
solubility [1]: > 1000 µg/mL

Structure (SMILES): CC(=O)SCCCCC[C@H](NC(=O)[C@@H]1CCCC(=O)N1)C(=O)Nc1cccc(C)c1
IC50 (NCI-H460): 60 nM

Structure (SMILES): CC(=O)SCCCCC[C@H](NC(=O)[C@H]1CCC(=O)N1)C(=O)Nc1cccc(C)c1
IC50 (NCI-H460): 40 nM

Structure (SMILES): CC(=O)SCCCCC[C@H](NC(=O)[C@@H]1CCC(=O)N1)C(=O)Nc1cccc(C)c1
IC50 (NCI-H460): 60 nM

Structure (SMILES): CC(=O)SCCCCC[C@H](NC(=O)[C@@H]1CCCC(=O)N1)C(=O)Nc1ccccc1
IC50 (NCI-H460): 100 nM | IC50 [8]: 130 nM | IC50 (Histone deacetylase [9]): 100 nM | IC50 (Histone deacetylase [10]): 100 nM

Structure (SMILES): CC(C)C(=O)SCCCCCCC(=O)Nc1ccccc1
solubility [1]: > 1000 µg/mL

Results, then the compound that gave them:

IC50 [2]: 1120 nM | IC50 (Histone deacetylase 8): 44000 nM | IC50 [3]: 5210 nM | IC50 (Histone deacetylase 11): 30700 nM | inhibition (Histone deacetylase 1 [4]): inactive | inhibition (Histone deacetylase 2): inactive | inhibition (Histone deacetylase 3 [5]): inactive
Structure (SMILES): CC(C)(C)OC(=O)N[C@@H](CCCCCS)C(=O)NC1CCCC1

IC50 (Histone deacetylase 1 [6]): 2900 nM | IC50 (Histone deacetylase 3 [7]): 6330 nM | IC50 [2]: 582 nM | IC50 (Histone deacetylase 8): 2230 nM | IC50 [3]: 6000 nM | IC50 (Histone deacetylase 11): 293 nM | inhibition (Histone deacetylase 2): inactive
Structure (SMILES): O=C1CCC[C@@H](C(=O)N[C@@H](CCCCCS)C(=O)N2CCc3ccccc3C2)N1

IC50 (Histone deacetylase 3 [7]): 17100 nM | IC50 [2]: 9380 nM | IC50 (Histone deacetylase 11): 14200 nM | inhibition (Histone deacetylase 1 [4]): inactive | inhibition (Histone deacetylase 2): inactive | inhibition [11]: inactive | inhibition [12]: inactive
Structure (SMILES): O=C1CCC[C@@H](C(=O)N[C@H](CCCCCS)C(=O)Nc2ccccc2)N1
